Results of several laboratories.
Lines come from different studies, so protocols differ.
CYP2E1: Cytochrome P450 2E1 (CYP2E1, Homo sapiens, UniProt P05181)

CC1COc2ccccc2N1C(=O)C(Cl)Cl (centres unmarked) — microsomal CLint (metabolic stability; female monkey, liver microsomes; 5 µM, pH 7.4): 1400 µL/min/mg
Cc1csc2c(=O)n(O)c(=O)[nH]c12 — viability (HFF; cell growth or viability, MTS; 10 µM, 7 days): 122%
O=C(CCCCCCC(=O)Nc1ccc(CC[18F])cc1)NO — tracer uptake (male nude mouse, stomach; intravenous, 1 h, tumour-bearing): 1.5 %ID/g
Cc1c(C(=O)O)sc2[nH]c(=O)n(O)c(=O)c12 — viability (HFF; cell growth or viability, MTS; 10 µM, 7 days): 94%
CC(C)(C)OC(=O)CN1C(=O)Cc2c([nH]c3ccc(Br)cc23)-c2ccc(Cl)cc21 — CC50 (J774; cell growth or viability, WST-1; 24 h): ≤ 100 µM
Cn1ccc(COc2cnc(C(N)=O)cc2-c2ccc(O[11CH3])cc2F)n1 — tracer uptake (male mouse, lung; intravenous, 2.5 MBq, 5 min): 2.61 %ID/g
CCN(CC)C(=S)S — inhibition (CYP2E1; enzyme activity, inhibitor; human, liver microsomes; 50 µM): 75%
O=c1[nH]c2sc(-c3ccc(F)cc3)cc2c(=O)n1O — viability (HFF; cell growth or viability, MTS; 10 µM, 7 days): 112%
CCN(CC)C(=O)CN1C(=O)Cc2c([nH]c3ccc(Br)cc23)-c2ccc(Cl)cc21 — CC50 (J774; cell growth or viability, WST-1; 24 h): ≥ 100 µM
O=c1[nH]c2cc(-c3ccccc3)sc2c(=O)n1O — viability (HFF; cell growth or viability, MTS; 10 µM, 7 days): 85%
CN(C)C(=O)CN1C(=O)Cc2c([nH]c3ccc(Br)cc23)-c2ccc(Cl)cc21 — CC50 (J774; cell growth or viability, WST-1; 24 h): ≥ 100 µM
Nc1ccc(C=Cc2ccc([125I])cc2)cc1 — tracer uptake (Swiss mouse, brain; intravenous, 5 µCi, 2 h): 1.12 %ID/g
CCN(CC)C(=O)[C@@]1(c2ccccc2)C[C@H]1CN — Cmax (male cynomolgus monkey, plasma; oral, 30 mg/kg): 5020 ng/mL
O=c1[nH]c2sc3c(c2c(=O)n1O)CCN(Cc1ccccc1)C3 — viability (HFF; cell growth or viability, MTS; 10 µM, 7 days): 104%
C[C@@H](c1ccc2nccn2c1)n1nnc2ncc(-c3cnn(C)c3)nc21 — IC50 (CYP2E1; enzyme activity, inhibitor; human, liver microsomes; pH 7.4): 100 µM
O=C(CN1C(=O)Cc2c([nH]c3ccc(Br)cc23)-c2ccc(Cl)cc21)N1CCNCC1 — CC50 (J774; cell growth or viability, WST-1; 24 h): ≤ 10 µM
CCc1cc(/C(C)=N/OCc2ccc(C3CCCCC3)c(C(F)(F)F)c2)ccc1CN1CC(C(=O)O)C1 — inhibition (CYP2E1; enzyme activity, inhibitor; human, liver microsomes; 100 µM, 20 min): 32.6%
